Source: ChEMBL document CHEMBL1926577, “Novel 1,3,4-heterodiazole analogues: synthesis and in-vitro antitumor activity” (2012)

How the values were obtained:
Type in all cases: functional
[1] = system: CCRF-CEM; experiment: Growth inhibition of human CCRF-CEM cells at 10 uM after 48 hrs by coulter counter method; settings: read-out: GI
Method in brief: (§1)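 NCI 60-cell-line panel, single dose. Compound dissolved first in DMSO, then diluted in phosphate-buffered saline so that every final dilution held under 1% DMSO. Duplicate wells received cells at 6 × 10⁴ cells/ml. Controls held PBS/DMSO at the same dilution. Plates were incubated 48 h at 37 °C under 5% CO₂. Cells were then diluted 10-fold in saline and counted on a Coulter counter, with counts corrected for the dilution. Results are given as percent growth inhibition.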

[2] = system: HL-60(TB); experiment: Growth inhibition of human HL-60(TB) cells at 10 uM after 48 hrs by coulter counter method; settings: HL-60, 48 h, read-out: GI
Method in brief: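 Single-dose screen on the NCI 60-line panel (leukemia subpanel). Compound is dissolved in DMSO and diluted in PBS, with final DMSO below 1%. Duplicate wells hold 6 × 10⁴ cells/ml at 37 °C, 5% CO₂, for 48 h. Cells are counted by Coulter counter after 10-fold saline dilution. Read-out is percent growth versus PBS/DMSO controls, expressed as % growth inhibition.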

[3] = system: K562; experiment: Growth inhibition of human K562 cells at 10 uM after 48 hrs by coulter counter method; settings: K562, 48 h, read-out: GI; method in brief: as §1
[4] = system: MOLT-4; experiment: Growth inhibition of human MOLT4 cells at 10 uM after 48 hrs by coulter counter method; settings: MOLT-4, 48 h, read-out: GI; method in brief: as §1
[5] = system: RPMI-8226; experiment: Growth inhibition of human RPMI8226 cells at 10 uM after 48 hrs by coulter counter method; settings: RPMI-8226, 48 h, read-out: GI; method in brief: as §1
[6] = system: SR; experiment: Growth inhibition of human SR cells at 10 uM after 48 hrs by coulter counter method; settings: read-out: GI; method in brief: as §1
[7] = system: A549; experiment: Growth inhibition of human A549 cells at 10 uM after 48 hrs by coulter counter method; settings: A549, 48 h, read-out: GI; method in brief: as §1
[8] = system: EKVX; experiment: Growth inhibition of human EKVX cells at 10 uM after 48 hrs by coulter counter method; settings: read-out: GI; method in brief: as §1
[9] = system: NCI-H226; experiment: Growth inhibition of human NCI-H226 cells at 10 uM after 48 hrs by coulter counter method; settings: NCI-H226, 48 h, read-out: GI; method in brief: as §1
[10] = system: NCI-H23; experiment: Growth inhibition of human NCI-H23 cells at 10 uM after 48 hrs by coulter counter method; settings: NCI-H23, 48 h, read-out: GI; method in brief: as §1
[11] = system: NCI-H322M; experiment: Growth inhibition of human NCI-H322M cells at 10 uM after 48 hrs by coulter counter method; settings: read-out: GI; method in brief: as §1
[12] = system: NCI-H522; experiment: Growth inhibition of human NCI-H522 cells at 10 uM after 48 hrs by coulter counter method; settings: NCI-H522, 48 h, read-out: GI; method in brief: as §1
[13] = system: HCT-116; experiment: Growth inhibition of human HCT116 cells at 10 uM after 48 hrs by coulter counter method; settings: HCT-116, 48 h, read-out: GI; method in brief: as §1
[14] = system: HCT-15; experiment: Growth inhibition of human HCT15 cells at 10 uM after 48 hrs by coulter counter method; settings: HCT-15, 48 h, read-out: GI; method in brief: as §1
[15] = system: HT-29; experiment: Growth inhibition of human HT-29 cells at 10 uM after 48 hrs by coulter counter method; settings: HT-29, 48 h, read-out: GI; method in brief: as §1
[16] = system: KM12; experiment: Growth inhibition of human KM12 cells at 10 uM after 48 hrs by coulter counter method; settings: KM12, 48 h, read-out: GI; method in brief: as §1
[17] = system: SF-268; experiment: Growth inhibition of human SF268 cells at 10 uM after 48 hrs by coulter counter method; settings: SF-268, 48 h, read-out: GI; method in brief: as §1
[18] = system: SF-295; experiment: Growth inhibition of human SF295 cells at 10 uM after 48 hrs by coulter counter method; settings: SF-295, 48 h, read-out: GI; method in brief: as §1
[19] = system: SNB-19; experiment: Growth inhibition of human SNB19 cells at 10 uM after 48 hrs by coulter counter method; settings: SNB-19, 48 h, read-out: GI; method in brief: as §1
[20] = system: SNB-75; experiment: Growth inhibition of human SNB75 cells at 10 uM after 48 hrs by coulter counter method; settings: SNB-75, 48 h, read-out: GI; method in brief: as §1
[21] = system: U-251; experiment: Growth inhibition of human U251 cells at 10 uM after 48 hrs by coulter counter method; settings: U-251, 48 h, read-out: GI; method in brief: as §1
[22] = system: LOX IMVI; experiment: Growth inhibition of human LOXIMVI cells at 10 uM after 48 hrs by coulter counter method; settings: read-out: GI; method in brief: as §1
[23] = system: Malme-3M; experiment: Growth inhibition of human MALME-3M cells at 10 uM after 48 hrs by coulter counter method; settings: read-out: GI; method in brief: as §1
[24] = system: M14; experiment: Growth inhibition of human M14 cells at 10 uM after 48 hrs by coulter counter method; settings: M14, 48 h, read-out: GI; method in brief: as §1
[25] = system: MDA-MB-435; experiment: Growth inhibition of human MDA-MB-435 cells at 10 uM after 48 hrs by coulter counter method; settings: MDA-MB-435, 48 h, read-out: GI; method in brief: as §1
[26] = system: SK-MEL-2; experiment: Growth inhibition of human SK-MEL-2 cells at 10 uM after 48 hrs by coulter counter method; settings: SK-MEL-2, 48 h, read-out: GI; method in brief: as §1
[27] = system: SK-MEL-28; experiment: Growth inhibition of human SK-MEL-28 cells at 10 uM after 48 hrs by coulter counter method; settings: SK-MEL-28, 48 h, read-out: GI; method in brief: as §1
[28] = system: SK-MEL-5; experiment: Growth inhibition of human SK-MEL-5 cells at 10 uM after 48 hrs by coulter counter method; settings: SK-MEL-5, 48 h, read-out: GI; method in brief: as §1
[29] = system: UACC-257; experiment: Growth inhibition of human UACC257 cells at 10 uM after 48 hrs by coulter counter method; settings: UACC-257, 48 h, read-out: GI; method in brief: as §1
[30] = system: UACC-62; experiment: Growth inhibition of human UACC62 cells at 10 uM after 48 hrs by coulter counter method; settings: UACC-62, 48 h, read-out: GI; method in brief: as §1
[31] = system: IGROV-1; experiment: Growth inhibition of human IGROV1 cells at 10 uM after 48 hrs by coulter counter method; settings: IGROV-1, 48 h, read-out: GI; method in brief: as §1
[32] = system: OVCAR-8; experiment: Growth inhibition of human OVCAR8 cells at 10 uM after 48 hrs by coulter counter method; settings: OVCAR-8, 48 h, read-out: GI; method in brief: as §1
[33] = system: NCI/ADR-RES; experiment: Growth inhibition of human NCI/ADR-RES cells at 10 uM after 48 hrs by coulter counter method; settings: read-out: GI; method in brief: as §1
[34] = system: 786-0; experiment: Growth inhibition of human 786-0 cells at 10 uM after 48 hrs by coulter counter method; settings: 786-0, 48 h, read-out: GI; method in brief: as §1
[35] = system: A498; experiment: Growth inhibition of human A498 cells at 10 uM after 48 hrs by coulter counter method; settings: A498, 48 h, read-out: GI; method in brief: as §1
[36] = system: ACHN; experiment: Growth inhibition of human ACHN cells at 10 uM after 48 hrs by coulter counter method; settings: read-out: GI; method in brief: as §1
[37] = system: CAKI-1; experiment: Growth inhibition of human Caki1 cells at 10 uM after 48 hrs by coulter counter method; settings: CAKI-1, 48 h, read-out: GI; method in brief: as §1
[38] = system: SN12C; experiment: Growth inhibition of human SN12C cells at 10 uM after 48 hrs by coulter counter method; settings: read-out: GI; method in brief: as §1
[39] = system: TK-10; experiment: Growth inhibition of human TK10 cells at 10 uM after 48 hrs by coulter counter method; settings: TK-10, 48 h, read-out: GI; method in brief: as §1
[40] = system: UO-31; experiment: Growth inhibition of human UO31 cells at 10 uM after 48 hrs by coulter counter method; settings: UO-31, 48 h, read-out: GI; method in brief: as §1
[41] = system: PC-3; experiment: Growth inhibition of human PC3 cells at 10 uM after 48 hrs by coulter counter method; settings: PC-3, 48 h, read-out: GI; method in brief: as §1
[42] = system: MCF7; experiment: Growth inhibition of human MCF7 cells at 10 uM after 48 hrs by coulter counter method; settings: MCF7, 48 h, read-out: GI; method in brief: as §1
[43] = system: BT-549; experiment: Growth inhibition of human BT549 cells at 10 uM after 48 hrs by coulter counter method; settings: BT-549, 48 h, read-out: GI; method in brief: as §1
[44] = system: T47D; experiment: Growth inhibition of human T47D cells at 10 uM after 48 hrs by coulter counter method; settings: read-out: GI; method in brief: as §1
[45] = system: MDA-MB-468; experiment: Growth inhibition of human MDA-MB-468 cells at 10 uM after 48 hrs by coulter counter method; settings: MDA-MB-468, 48 h, read-out: GI; method in brief: as §1

O=C(CCN1CCCCC1)Nc1nnc(-c2ccc(Cl)cc2)s1
inhibition of growth at 10 µM [1]: < 10%
inhibition of growth at 10 µM [2]: < 10%
inhibition of growth at 10 µM [3]: < 10%
inhibition of growth at 10 µM [4]: < 10%
inhibition of growth at 10 µM [5]: < 10%
inhibition of growth at 10 µM [6]: 11.9%
inhibition of growth at 10 µM [7]: < 10%
inhibition of growth at 10 µM [8]: 20.4%
inhibition of growth at 10 µM [9]: < 10%
inhibition of growth at 10 µM [10]: < 10%
inhibition of growth at 10 µM [11]: < 10%
inhibition of growth at 10 µM [12]: 19.5%
inhibition of growth at 10 µM [13]: < 10%
inhibition of growth at 10 µM [14]: < 10%
inhibition of growth at 10 µM [15]: < 10%
inhibition of growth at 10 µM [16]: < 10%
inhibition of growth at 10 µM [17]: < 10%
inhibition of growth at 10 µM [18]: 11%
inhibition of growth at 10 µM [19]: < 10%
inhibition of growth at 10 µM [20]: < 10%
inhibition of growth at 10 µM [21]: 12%
inhibition of growth at 10 µM [22]: < 10%
inhibition of growth at 10 µM [23]: 10.7%
inhibition of growth at 10 µM [24]: < 10%
inhibition of growth at 10 µM [25]: < 10%
inhibition of growth at 10 µM [26]: < 10%
inhibition of growth at 10 µM [27]: < 10%
inhibition of growth at 10 µM [28]: 24.7%
inhibition of growth at 10 µM [29]: < 10%
inhibition of growth at 10 µM [30]: < 10%
inhibition of growth at 10 µM [31]: < 10%
inhibition of growth at 10 µM [32]: < 10%
inhibition of growth at 10 µM [33]: < 10%
inhibition of growth at 10 µM [34]: < 10%
inhibition of growth at 10 µM [35]: 11.6%
inhibition of growth at 10 µM [36]: < 10%
inhibition of growth at 10 µM [37]: 18.8%
inhibition of growth at 10 µM [38]: < 10%
inhibition of growth at 10 µM [39]: < 10%
inhibition of growth at 10 µM [40]: 28.6%
inhibition of growth at 10 µM [41]: < 10%
inhibition of growth at 10 µM [42]: < 10%
inhibition of growth at 10 µM [43]: < 10%
inhibition of growth at 10 µM [44]: < 10%
inhibition of growth at 10 µM [45]: < 10%
